Test results reported in ChEMBL document CHEMBL2062505, “Thermodynamic Investigation of Inhibitor Binding to 1-Deoxy-D-Xylulose-5-Phosphate Reductoisomerase” (ACS Med Chem Lett, 2012).

How the values were obtained:
Escherichia coli [1] = assay: Binding affinity to Escherichia coli DXR by isothermal titration […] assay in presence of 2 mM NADPH and 150 mM NaCl at 279 K and pH 7.6 and Mg2+
How it was run: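 Isothermal titration calorimetry of inhibitor titrated into E. coli DXR at 279 K, pH 7.6, with 2 mM NADPH, 150 mM NaCl and Mg2+. Ka and ΔH come from fitted titration curves, with ΔG and ΔS derived from them. Kd is taken as the inverse of Ka.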

Plasmodium falciparum = assay: Binding affinity to His6-tagged Plasmodium falciparum DXR expressed in Escherichia coli M15 by isothermal titration […] assay in presence of 2 mM NADPH and 150 mM NaCl at 279 K and pH 7.6
How it was run: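 PfDXR gene cloned into pQE30, expressed in E. coli M15, and purified as His6-tagged protein. ITC run at 279 K, pH 7.6, with 2 mM Mn2+ and 2 mM NADPH. Ka and ΔH come from curve fitting, with Kd as the inverse of Ka.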

[2] = tested on: Mycobacterium tuberculosis; assay: Binding affinity to Mycobacterium tuberculosis DXR by isothermal titration […] assay in presence of 2 mM NADPH and 150 mM NaCl at 279 K and pH 7.6
Escherichia coli [3] = assay: Binding affinity to Escherichia coli DXR by isothermal titration […] assay in presence of 2 mM NADPH and 150 mM NaCl at 279 K and pH 7.6 and Mn2+
How it was run: (§1)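 Heat of inhibitor binding to E. coli DXR (EcDXR) was measured by isothermal titration calorimetry and fitted to binding curves. The fit gave the association constant Ka (M–1) and ΔH, with ΔG and ΔS also reported. Kd was taken as the inverse of Ka. The divalent metal ion (Mg2+ or Mn2+) was included in the titration.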

Escherichia coli [4] = assay: Binding affinity to Escherichia coli DXR by isothermal titration […] assay in presence of 2 mM NADPH and 150 mM NaCl at 279 K and pH 8.5 and Mg2+; how it was run: as §1
[5] = Inhibition of Escherichia coli DXR using DXP as substrate preincubated for 5 mins
[6] = Inhibition of His6-tagged Plasmodium falciparum DXR expressed in Escherichia coli M15 using DXP as substrate preincubated for 5 mins
[7] = Inhibition of Mycobacterium tuberculosis DXR using DXP as substrate preincubated for 5 mins
Escherichia coli [8] = assay: Binding affinity to Escherichia coli DXR by isothermal titration […] assay in presence of 2 mM NADPH and 150 mM NaCl at 279 K and pH 8.5
How it was run: (§2)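 Isothermal titration calorimetry of inhibitor binding to E. coli DXR, run at 279 K with 2 mM NADPH and 150 mM NaCl. Titrations were done with Mg2+ or Mn2+ present, or with no divalent metal ion. Fitted curves gave ΔH and Ka, with ΔG and ΔS derived from them. Kd was taken as the inverse of Ka.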

Escherichia coli [9] = assay: Binding affinity to Escherichia coli DXR by isothermal titration […] assay in presence of 2 mM NADPH and 150 mM NaCl at 279 K and pH 7.6; how it was run: as §2

Compound	Ka (Escherichia coli [1])	Ka (Plasmodium falciparum)	Ka [2]	Ka (Escherichia coli [3]) [×10⁶ /M]	Ka (Escherichia coli [4]) [×10⁶ /M]	Ki [5] [µM]	Ki [6] [µM]	Ki [7] [µM]	Ka (Escherichia coli [8]) [×10⁵ /M]	Ka (Escherichia coli [9]) [×10⁵ /M]
O=CN(O)CCCP(=O)(O)O [FOSMIDOMYCIN]	6.67 ×10⁶ /M	1.28 ×10⁷ /M	3.45 ×10⁶ /M	7.35	5.6					
O=c1ccc(-c2ccccc2)cn1O [1-HYDROXY-5-PHENYLPYRIDIN-2(1H)-ONE]	1.72 ×10⁵ /M	2.69 ×10⁵ /M	3.42 ×10⁵ /M			0.7	14.6	21.8	2.55	2.87
O=P(O)(O)Cc1ccc(-c2ccccc2)cn1	4.83 ×10⁵ /M	4.67 ×10⁵ /M	4.44 ×10⁵ /M			0.42	1.1	3.2		
O=P(O)(O)Cc1ccccn1 [PYRIDIN-2-YLMETHYLPHOSPHONIC ACID]	4.93 ×10⁵ /M	8.77 ×10⁵ /M	6.29 ×10⁵ /M			2.3	3.3	1.6	4.89	4.31
O=CN(O)CCC(c1ccc(Cl)c(Cl)c1)P(=O)(O)O (centres undefined)	3.03 ×10⁶ /M	3.13 ×10⁶ /M	2.08 ×10⁶ /M			0.058	0.015	1.2		
CC(=O)N(O)CCCP(=O)(O)O [FR-900098]	7.14 ×10⁶ /M	1.28 ×10⁷ /M	1.79 ×10⁶ /M			0.019	0.011	0.13		
